Source: article PMC6694902 (Journal of Taibah University Medical Sciences, 2017)
Values after ≈ are worked out from the molar mass of the structure shown.

Assays:
Escherichia coli (res) [1] = test: Agar well diffusion, zone of inhibition; type: cell-based; details: mean ± S.D., n = 6; resistant to norfloxacin, ofloxacin, ampicillin, cefixime, nitrofurantoin
Summary of the method: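 Clinical isolate from a faecal sample (Bhubaneswar hospital). Nutrient agar plates were seeded with a 1.5 × 10^6 CFU/mL suspension matched to McFarland 0.5. Test compound was loaded into the agar wells from a DMF stock (1 mg/mL). Plates were incubated at 37 °C for 18–24 h and the inhibition zone was read. Amoxicillin and ampicillin were the reference antibiotics.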

[2] = tested on: Klebsiella pneumoniae (MTCC 109); test: Agar well diffusion, zone of inhibition; type: cell-based; details: mean ± S.D., n = 6
Summary of the method: (§1)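 Agar well diffusion on nutrient agar. K. pneumoniae MTCC 109 came from IMTECH; S. aureus (res) was an Utkal University isolate. Plates were seeded with 1.5 × 10^6 CFU/mL suspensions (McFarland 0.5). Test compounds were dissolved in DMF (1 mg/mL stock) and placed in wells, with amoxicillin and ampicillin as references. Plates were kept at 37 °C for 18–24 h, then zones were read.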

[3] = tested on: Staphylococcus aureus (res); test: Agar well diffusion, zone of inhibition; type: cell-based; details: mean ± S.D., n = 6; resistant to norfloxacin, ofloxacin, ampicillin, cefotaxime
Summary of the method: as §1

[4] = tested on: Candida albicans (MTCC 3017); test: Agar well diffusion, zone of inhibition; type: cell-based; details: mean ± S.D., n = 6
Summary of the method: (§2)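 Agar well diffusion on Sabouraud dextrose agar. C. albicans MTCC 3017 came from IMTECH; C. neoformans was an Utkal University strain. Plates were seeded with 1.5 × 10^6 CFU/mL suspensions (McFarland 0.5). Test compounds were dissolved in DMF (1 mg/mL stock) and loaded into wells, with fluconazole as reference. Incubation was 37 °C for 18–24 h, and zones were measured.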

Cryptococcus neoformans [5] = test: Agar well diffusion, zone of inhibition; type: cell-based; details: mean ± S.D., n = 6
Summary of the method: as §2

[6] = tested on: Staphylococcus aureus (res); test: Minimum inhibitory concentration; type: cell-based; details: for MIC: Staphylococcus aureus, read-out: Minimum inhibitory concentration (MIC), S. aureus (res), 31.25–500 µg/mL tested, 37 °C, 18–24 h; for Minimum inhibitory concentration (MIC), S. aureus (res): 31.25–500 µg/mL tested, 37 °C, 18–24 h
Summary of the method: (§3)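 MIC was determined in nutrient agar wells seeded with bacteria (McFarland 0.5, 1.5 × 10^6 CFU/mL). E. coli (res) and S. aureus (res) were clinical isolates; K. pneumoniae was MTCC 109. DMF stocks at 1 mg/mL were diluted two-fold to five levels (31.25–500 µg/mL) in wells, with amoxicillin and ampicillin as references. Plates were incubated at 37 °C for 18–24 h.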

[7] = tested on: Candida albicans (MTCC 3017); test: Minimum inhibitory concentration; type: cell-based; details: for MIC: Candida albicans, MTCC3017, read-out: Minimum inhibitory concentration (MIC), C. albicans; for Minimum inhibitory concentration (MIC), C. albicans: 31.25–500 µg/mL tested, 37 °C, 18–24 h
Summary of the method: (§4)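 MIC was determined in agar wells on Sabouraud dextrose agar seeded with the fungal strain (McFarland 0.5, 1.5 × 10^6 CFU/mL). DMF stocks at 1 mg/mL were diluted two-fold to five levels (31.25–500 µg/mL) and loaded into wells, with fluconazole as reference. After 18–24 h at 37 °C, the lowest inhibitory concentration was taken as the MIC.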

Cryptococcus neoformans [8] = test: Minimum inhibitory concentration; type: cell-based; details: for MIC: Cryptococcus neoformans, read-out: Minimum inhibitory concentration (MIC), C. neoformans; for Minimum inhibitory concentration (MIC), C. neoformans: 31.25–500 µg/mL tested, 37 °C, 18–24 h
Summary of the method: as §4

[9] = DPPH radical scavenging assay; type: biochemical; details: mean ± S.D., n = 3; for IC50 (DPPH radical scavenging): graphically determined
Summary of the method: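 DPPH scavenging, a modified method, was read as absorbance at 517 nm for test compounds at several concentrations. BHT served as standard, and DPPH in methanol served as control. Percent inhibition was calculated from control and sample absorbances, and IC50 was obtained graphically. Data were analysed by one-way ANOVA with Dunnett's post hoc test.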

Escherichia coli (res) [10] = test: Minimum inhibitory concentration; type: cell-based; details: for MIC: Escherichia coli, read-out: Minimum inhibitory concentration (MIC), E. coli (res), 31.25–500 µg/mL tested, 37 °C, 18–24 h
Summary of the method: as §3

[11] = tested on: Klebsiella pneumoniae (MTCC 109); test: Minimum inhibitory concentration; type: cell-based; details: for Minimum inhibitory concentration (MIC), K. pneumoniae: 31.25–500 µg/mL tested, 37 °C, 18–24 h
Summary of the method: as §3

SMILES | zone of inhibition, E. coli (res) (Escherichia coli (res) [1]) | zone of inhibition, K. pneumoniae [2] | zone of inhibition, S. aureus (res) [3] | zone of inhibition, C. albicans [4] | zone of inhibition, C. neoformans (Cryptococcus neoformans [5]) | MIC [6] | MIC [7] | MIC (Cryptococcus neoformans [8]) | % Inhibition (DPPH) ([9]; Conc. 10 μg/mL) | % Inhibition (DPPH) ([9]; Conc. 30 μg/mL) | % Inhibition (DPPH) ([9]; Conc. 50 μg/mL) | % Inhibition (DPPH) ([9]; Conc. 70 μg/mL) | IC50 (DPPH radical scavenging) [9] | MIC (Escherichia coli (res) [10]) | MIC ([11]; Klebsiella pneumoniae, MTCC109, read-out: Minimum inhibitory concentration (MIC), K. pneumoniae, 31.25–500 µg/mL tested, 37 °C, 18–24 h) | Minimum inhibitory concentration (MIC), E. coli (res) (Escherichia coli (res) [10]; 31.25–500 µg/mL tested, 37 °C, 18–24 h) | Minimum inhibitory concentration (MIC), K. pneumoniae [11] | Minimum inhibitory concentration (MIC), S. aureus (res) [6] | Minimum inhibitory concentration (MIC), C. albicans [7] | Minimum inhibitory concentration (MIC), C. neoformans (Cryptococcus neoformans [8])
Cc1cc(N=Nc2ccc(O)c(C=Nc3nc(-c4ccccc4)cs3)c2)ccc1Br [5a(Lig), 4-[(4-bromo-3-methylphenyl)diazenyl)-2-[(4-phenylthiazol-2-ylimino)methyl]phenol] | 13.67 ± 2.34 mm | 12.67 ± 2.25 mm | 15.83 ± 2.79^∗ mm | 12.17 ± 2.23 mm | 13.33 ± 1.37 mm | 31.2 µg/mL (≈ 65.5 µM) | 250 µg/mL (≈ 524 µM) | 250 µg/mL (≈ 524 µM) | 27.99 ± 0.04% | 39.34 ± 0.02% | 49.09 ± 0.07% | 63.9 ± 0.05% | 56 ± 0.78 µg/mL (≈ 117 µM) |  |  |  |  |  |  | 
Cc1cc(N=Nc2ccc(O)c(C=Nc3nc(-c4ccc(Cl)cc4)cs3)c2)ccc1Br [5b(Lig), 4-[(4-bromo-3-methylphenyl)diazenyl]-2-[(4-(4-chlorophenyl)thiazol-2-ylimino)methyl]phenol] | 15.33 ± 2.07 mm | 13.5 ± 2.43 mm | 11.5 ± 1.87 mm | 12 ± 1.27 mm | 12.33 ± 1.75 mm |  | 250 µg/mL (≈ 488 µM) | 250 µg/mL (≈ 488 µM) | 19.26 ± 0.04% | 38.53 ± 0.09% | 48.33 ± 0.07% | 79.89 ± 0.06% | 52 ± 1.13 µg/mL (≈ 102 µM) | 31.2 µg/mL (≈ 61.1 µM) |  |  |  |  |  | 
Cc1cc(C(C)(C)C)c(O)c(C(C)(C)C)c1 [BHT, butylated hydroxy toluene, reference compound] |  |  |  |  |  |  |  |  | 32.32 ± 0.01% | 49.54 ± 0.01% | 59.99 ± 0.10% | 87.74 ± 0.06% | 31 ± 0.70 µg/mL (≈ 141 µM) |  |  |  |  |  |  | 
Cc1cc(N=Nc2ccc(O)c(C=O)c2)ccc1Br [Compound 4e, 5-[(4-Bromo-3-methylphenyl)diazenyl]-2-hydroxybenzaldehyde] | 15.83 ± 1.47^∗ mm | 15.17 ± 2.14 mm | 16.17 ± 2.04^∗ mm | 10.17 ± 1.84 mm | 12.5 ± 1.52 mm | 31.2 µg/mL (≈ 97.9 µM) | 500 µg/mL (≈ 1570 µM) | 250 µg/mL (≈ 783 µM) | 17.96 ± 0.03% | 29.54 ± 0.05% | 33.64 ± 0.09% | 56.39 ± 0.08% | 72 ± 1.4 µg/mL (≈ 226 µM) | 31.2 µg/mL (≈ 97.9 µM) | 31.2 µg/mL (≈ 97.9 µM) |  |  |  |  | 
Cc1cc(N=Nc2ccc([O][Cu][O]c3ccc(N=Nc4ccc(Br)c(C)c4)cc3C=Nc3nc(-c4ccccc4)cs3)c(C=Nc3nc(-c4ccccc4)cs3)c2)ccc1Br [Compound 6b, Bis[{4-((4-bromo-3-methylphenyl)diazenyl)-2-((4-phenylthiazol-2-ylimino)methyl)phenoxy}] copper,] | 15.83 ± 1.84^∗ mm | 16 ± 2.37^∗ mm | 18.33 ± 1.75^∗ mm | 13.33 ± 2.34 mm | 12.67 ± 1.51 mm |  |  |  | 28.43 ± 0.07% | 41.83 ± 0.02% | 51.41 ± 0.05% | 79.97 ± 0.06% | 48 ± 0.89 µg/mL |  |  | 31.25 µg/mL | 31.25 µg/mL | 31.25 µg/mL | 125 µg/mL | 250 µg/mL
Cc1cc(N=Nc2ccc([O][Ni][O]c3ccc(N=Nc4ccc(Br)c(C)c4)cc3C=Nc3nc(-c4ccccc4)cs3)c(C=Nc3nc(-c4ccccc4)cs3)c2)ccc1Br [Compound 6c, Bis[{4-((4-bromo-3-methylphenyl)diazenyl)-2-((4-phenylthiazol-2-ylimino)methyl)phenoxy}] nickel] |  | 14.67 ± 3.14 mm | 14.83 ± 1.84 mm | 11.33 ± 1.51 mm | 15.83 ± 1.84 mm |  |  |  | 25.43 ± 0.08% | 39.65 ± 0.09% | 61.41 ± 0.04 % | 83.11 ± 0.04% | 40 ± 0.59 µg/mL |  |  |  | 62.5 µg/mL | 62.5 µg/mL | 250 µg/mL | 31.25 µg/mL
Cc1cc(N=Nc2ccc([O][Ni][O]c3ccc(N=Nc4ccc(Br)c(C)c4)cc3C=Nc3nc(-c4ccc(Cl)cc4)cs3)c(C=Nc3nc(-c4ccc(Cl)cc4)cs3)c2)ccc1Br [Compound 6f, bis[4-{(4-bromo-3-methylphenyl)diazenyl}-2-{(4-(4-chlorophenyl)thiazol-2-ylimino)methyl}phenoxy] nickel] |  | 16.67 ± 1.37^∗ mm | 15.17 ± 1.94 mm | 12.5 ± 1.52 mm | 10.33 ± 1.75 mm |  |  |  | 39.73 ± 0.02 % | 53.38 ± 0.03 % | 63.38 ± 0.01 % | 79.53 ± 0.02% |  |  |  |  | 31.25 µg/mL | 31.25 µg/mL | 125 µg/mL | 250 µg/mL
